Data on 98 compounds can be found in ChEMBL document CHEMBL4513216, “Probing the Open Global Health Chemical Diversity Library for Multistage-Active Starting Points for Next-Generation Antimalarials” (ACS Infect Dis, 2020).

A short description of the data set: Toxicity liver stage against HepG2, at 10uM. Further details: test concentration 10 uM, cell line HepG2-A16-CD81EGFP. The class given is cell-based. Conditions: human, HepG2-A16-CD81EGFP cells; read-out: INHIBITION
The method in brief:
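Uninfected HepG2-A16-CD81EGFP cells, 3 × 10^3 per well, 1536-well, plated on prespotted compound at 10 μM final, parasite-free screening media added to match infected plates; puromycin 10 μM positive, DMSO 0.5% negative; run in parallel with 48 h PbLuc assay at 37 °C, 5% CO2; viability by CellTiter-Glo luminescence, normalized to controls.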

For `c1cnc(-c2cnc(N3CCSCC3)nc2C2CC2)cn1`, the cytotoxicity at 10 µM amounted to 17.3%. The value for `CC(C)(C)c1noc(CN2CCCC(CNS(N)(=O)=O)C2)n1` (stereo not drawn) was 1.3%. Turning to `COc1cccc(S(=O)(=O)NC(=O)CC2CCCO2)c1` (stereo not drawn), the cytotoxicity at 10 µM is 7.53%. To `CCCn1nnnc1CN1Cc2ccccc2CC1c1nnc(C)o1` (stereo not drawn) belongs 9.52%; to `Cc1ccc(OCCN(C)C(=O)CCCN2CCCC2=O)c(C)c1`, -8.38%.

In the case of `O=C(Cc1ccsc1)N1CCN(CC2CC2)c2ncccc2C1`, the cytotoxicity at 10 µM is -101%.

In the case of `C=C(C)CN1CCC(n2cc(C3CCCC3)nn2)CC1`, the cytotoxicity at 10 µM was 4.98%. To `CSc1ccc(OC(C)C(=O)Nc2cc(C)n[nH]2)cc1` (stereo not drawn) belongs 8.64%. To `Cc1nc(CN2CCCC(C)(CO)C2)no1` (stereo not drawn) belongs 5.89%. To `CN(Cc1cccc(F)c1)C(=O)CN1CCOC(Cn2cncn2)C1` (stereo not drawn) belongs -2.09%. For the compound `CS(=O)(=O)NCc1cn2c(n1)CN(Cc1cccnc1)CC2`, the cytotoxicity at 10 µM was -103%. Take `CCn1nc(C)c2ncnc(NCCn3cccn3)c21`: the cytotoxicity at 10 µM was found to be 7.73%.

Turning to `CC(O)C1CCN(c2cc(Cl)ccc2C#N)CC1` (stereo not drawn), the cytotoxicity at 10 µM was determined as 4.92%.

For the compound `Cc1cnn(CC2CN(CCCc3nc4ccccc4o3)CCO2)c1` (stereo not drawn), the cytotoxicity at 10 µM is -2.45%. Consider `COc1cc(CNC(=O)Nc2cc(C(F)(F)F)c[nH]c2=O)ccn1`, for which the cytotoxicity at 10 µM came out at 1.53%. To `CC(C)N(CC(N)=O)CC(=O)NCCc1c(F)cccc1F` belongs -4.97%. Turning to `CC(C)(C)CNS(=O)(=O)C1CS(=O)(=O)c2ccccc21` (stereo not drawn), the cytotoxicity at 10 µM worked out at 14.3%. To `CC(O)CN1CCN(C(=O)CCOC(C)C)CC1` (stereo not drawn) belongs -3.86%; to `CNC(=O)C1CCCCN1C(=O)C1CCN(S(C)(=O)=O)CC1` (stereo not drawn), 6.03%; to `CCOc1ncccc1CNC(=O)c1cccc(C)n1`, -2.42%. The value for `O=C(Cc1cn2ccsc2n1)N1CCCC(n2ccnc2)C1` (stereo not drawn) was -8.22%. To `CC(C)c1nn(C)c(N(C)C)c1CNC1CCCCNC1=O` (stereo not drawn) belongs 2.91%; to `CNC(=O)NCC(=O)Nc1ccccc1N1CCc2ccccc21`, 2.46%; to `CC(C)(C)OC(=O)N1CCCCC1C(=O)NCc1cc[nH]n1` (stereo not drawn), 1.41%. Consider `Cc1cc(=O)n2nc(Oc3cc(Cl)cc(Cl)c3)sc2n1`, for which the cytotoxicity at 10 µM was found to be 16.8%.

As to `Cc1cc(-c2cnc(N3CCCC3)nc2C(C)C)on1`, the cytotoxicity at 10 µM amounted to 5.14%.

As to `COc1ccc(C(=O)N2CCCC3(CCCC(=O)N3C)C2)cc1` (stereo not drawn), the cytotoxicity at 10 µM was -10.1%. To `Cc1nc(-c2cccc(C(=O)N(C)C)c2)cs1` belongs 1.77%; to `Cc1cc(NC(=O)Cn2cnc(-c3cccs3)cc2=O)no1`, -0.243%; to `Cn1ccnc1CN1CCN2C[C@H](OCc3ccccc3)C[C@H]2C1`, 9.37%. On to `CC(C)n1cnnc1CN(C)Cc1ccoc1`, for which the cytotoxicity at 10 µM was 3.15%. To `COCCCNC(=O)CCn1ncc2c(Cl)cccc21` belongs 7.72%. To `Cc1nn(C)c(C)c1NC(=O)Nc1cccnc1N1CCCC1` belongs 7.31%. The value for `O=C(NCC(O)COc1cccc(F)c1)C1(c2ccc(F)cc2)CC1` (stereo not drawn) was 0.884%. As for `O=C(NCCNc1ccc(C(F)(F)F)cn1)c1ccoc1`, the cytotoxicity at 10 µM is -2%.

Regarding `O=C(O)[C@]12CCCN(C3CCOC3)C[C@H]1CN(c1ncccn1)C2` (stereo partly drawn), the cytotoxicity at 10 µM was -97.4%. The value for `COc1cc(CNC(=O)NCc2c(C)cc(C)[nH]c2=O)ccc1C` was -11.5%; that for `Cc1ccc(C(C)NC(=O)N2CCN(S(C)(=O)=O)CC2)o1` (stereo not drawn) was 25.3%; that for `COc1ccc(C(=O)N2C[C@@H](CN3CCCC3)[C@@H](CO)C2)c(C)c1` was -7.21%. `OCCC[C@@H]1CN(c2ncc(Cl)cc2Cl)CC[C@@H]1N1CCOCC1`: the cytotoxicity at 10 µM was 4.24%.

Take `c1cnc(N2C[C@@H]3COC[C@]3(COCC3CCCC3)C2)nc1`: the cytotoxicity at 10 µM was -8.85%. The value for `Cc1nc(NC(=O)c2cccnc2N2CCOCC2)sc1C` was -0.0261%; that for `NCC(=O)N1CCCC(c2ccnc(Nc3cnccn3)n2)C1` (stereo not drawn) was 2.66%; that for `NC(=O)Cn1ccnc1C1CCCN(Cc2cccc(Cl)c2F)C1` (stereo not drawn) was 7.81%. To `CSCCc1ccc(NC(=O)NCc2ccnc(N(C)C)c2)cc1` belongs 0.661%. To `CN(C)C(=O)N1CCCn2nc(CNC(=O)CCc3cccs3)cc2C1` belongs -5.04%; to `COCC1c2c(cnn2CC2CC2)CCN1Cc1ccc(OC)cc1` (stereo not drawn), 83.3%; to `CC(Nc1ccc(C(F)(F)F)cc1C#N)c1cccc(S(N)(=O)=O)c1` (stereo not drawn), -3.09%. Take `CCS(=O)(=O)N1CCc2c(nc(C3CCCN3)nc2NC)C1` (stereo not drawn): the cytotoxicity at 10 µM is -10.2%. To `CCOC(=O)N1CCN(C(=O)Cn2ccc3ncccc3c2=O)CC1` belongs -4.99%; to `COCCN(Cc1ccoc1)C(=O)CSc1ccc(F)cc1`, 1.04%; to `CC(C)(C)c1noc(CN2CCCN(Cc3cccs3)CC2)n1`, -8.8%. The value for `CN(C1CCN(c2ccccn2)CC1)S(=O)(=O)c1cccs1` was 13.3%. With `Cc1ccccc1CC(=O)N1C[C@@H](O)[C@H](N2CCN(C)CC2)C1`, the cytotoxicity at 10 µM was -4.29%.

Take `Cc1csc2c(=O)n3c(nc12)CCN(C(=O)c1ccccn1)CC3`: the cytotoxicity at 10 µM is -10.2%. The value for `COc1cc(C)nc(N2CCN(C(=O)COCC(F)(F)F)CC2)n1` was -9.62%; that for `CCc1ncc(C(=O)N2CCC(O)(CN3CCOCC3)C(C)(C)C2)cn1` (stereo not drawn) was -4.6%; that for `CCCOCCN1CCC2(CC1)CC(=O)N(Cc1cc(F)cc(F)c1)C2` was 2.71%. To `Cc1cc(Nc2ccc(F)cn2)cc(C2CCCN2)n1` (stereo not drawn) belongs 0.0453%; to `O=C(CCc1cccs1)N1CCCC(n2ccnc2)C1` (stereo not drawn), -1.13%; to `Cc1csc(CCNC(=O)Nc2cc(C(F)(F)F)c[nH]c2=O)n1`, 8.13%. Turning to `CN(C)C(=O)c1nc(CN2CC(Cc3ccccc3)CC2=O)no1` (stereo not drawn), the cytotoxicity at 10 µM is -0.849%. For the compound `Cc1ccc(CN(C)CC(=O)NC2(C)CCS(=O)(=O)C2)cc1` (stereo not drawn), the cytotoxicity at 10 µM was 5.05%.

`CCCn1cnnc1CN(C)C(=O)C1CCC(=O)N(C2CCCC2)C1` (stereo not drawn): the cytotoxicity at 10 µM came to 2.95%. To `COCC(C)N(Cc1ccccc1OC)C(=O)c1cc(C)[nH]c(=O)c1` (stereo not drawn) belongs -3.73%. In the case of `CN1CCOC(CNCc2nc(-c3ccco3)no2)C1` (stereo not drawn), the cytotoxicity at 10 µM was determined as 3.54%. The value for `Cn1c(NCC(=O)N2CCCC2)c(C#N)c(=O)n(C)c1=O` was 15.4%; that for `Cc1nn(-c2ccccn2)c(C)c1[C@@H]1C=C[C@@H](NC(=O)NC(C)C)C1` was 1.52%. The value for `Cc1cccc(C(=O)N2C[C@@H]3OCCN(c4ncccn4)[C@@H]3C2)n1` was 0.523%; that for `Cc1cccc2sc(NC(=O)CN3CCC(C)CC3)nc12` was 2.89%; that for `CCc1nsc(N2CCCN(C(=O)c3ccsc3)CC2)n1` was 5.73%. Consider `Fc1ccc(-c2cc(NCCC3CCOC3)n3nccc3n2)cc1` (stereo not drawn), for which the cytotoxicity at 10 µM was found to be 2.8%.

On to `CCS(=O)(=O)N1CC[C@@H]2[C@H](CC1)N(Cc1cccnc1)CCS2(=O)=O`, for which the cytotoxicity at 10 µM is -3.12%. As to `O=C(CCNS(=O)(=O)c1cccnc1)N1CCCCC1`, the cytotoxicity at 10 µM is -6.13%. With `CC(C)N1CCCn2nc(C(=O)NCCc3c[nH]cn3)cc2C1`, the cytotoxicity at 10 µM was found to be 14.2%.

For the compound `COc1cccc(-c2cnc3n2CCC32CCN(C(C)=O)CC2)c1`, the cytotoxicity at 10 µM is -2.05%. The value for `CN(CC1CN(CCn2cc(C#N)cn2)CCO1)c1cccnn1` (stereo not drawn) was 1.85%; that for `Cc1n[nH]c(C)c1CNc1ccc(-c2nc(C3CC3)no2)cn1` was -24.3%.

Consider `CCCN(CC)Cc1ccc(C(=O)NCC2COCCO2)c(=O)[nH]1` (stereo not drawn), for which the cytotoxicity at 10 µM worked out at 4.78%. The value for `Cc1nc(CN[C@H]2CCCN(C(=O)OC(C)(C)C)C2)cs1` was 0.577%; that for `O=C(NCc1cn2cccnc2n1)C1CC(=O)N(Cc2ccccn2)C1` (stereo not drawn) was 2.69%; that for `COCCC(=O)Nc1ccnn1-c1ccccc1` was -2.55%. The value for `c1ccc(-c2nccc(CNC3CCc4ncnn4C3)n2)cc1` (stereo not drawn) was 0.787%; that for `CC(C)(O)CN1CC(C)(C)CN(C(=O)CCc2ccccc2)CC1=O` was 2.37%. The value for `COCCO[C@H]1COCCN(C2CCN(C)CC2)C1` was 3.08%; that for `Cc1nc(CN(C)C2CCN(CC3CCC3)C2)no1` (stereo not drawn) was -8.19%. Turning to `COc1ccc(CN)c(OC(F)F)c1`, the cytotoxicity at 10 µM was -41.7%. To `Cc1nc(C2CCCN(C(=O)c3sccc3C3CC3)C2)no1` (stereo not drawn) belongs -3.74%. `CCC(CO)N(C/C(C)=C/c1ccco1)Cc1ccsc1` (stereo not drawn): the cytotoxicity at 10 µM came to 1.12%.

As for `COc1ccc(CN2CCCN(c3cc(C(N)=O)ccn3)CC2)cc1`, the cytotoxicity at 10 µM is 11%. `Cc1nc(CN2CCN(C(=O)CC(C)(C)c3ccccc3)CC2)no1`: the cytotoxicity at 10 µM is -1.96%. To `COc1ccc2oc(C(C)NC(=O)NCc3noc(C)n3)c(C)c2c1` (stereo not drawn) belongs 5.08%; to `CCN(CC)C(=O)Cn1ccc2cc(NC(=O)C3CCCO3)ccc21` (stereo not drawn), 1.35%. For the compound `Cc1nc(-c2ccccc2)cc2nn(CC(N)=O)c(=O)n12`, the cytotoxicity at 10 µM was 0.301%. To `CCC(=O)Nc1ccc2c(ccn2CCOC)c1` belongs 3.54%; to `CCC(CO)NC(=O)Nc1cc(F)ccc1Br` (stereo not drawn), 11.9%.

Regarding `Cc1cn(-c2ccccc2)nc1NS(=O)(=O)c1ccc(C(=O)O)cc1F`, the cytotoxicity at 10 µM is -2.59%.

Consider `CNc1ncc(CN(C)c2ncnc3onc(C)c23)cn1`, for which the cytotoxicity at 10 µM was -16.8%.
